Hits are enriched below; roughly 0.86% of the tested compounds scored in any of these assays.
CXCR6 inh: CXCR6 (human) receptor inhibition. inhibition, % at 20 µM. 0.36% of 360,000 active. O00574. CHO-K1 PathHunter CXCR6 beta-arrestin, luminescence; in the data active = inhibition above about 34%, passing the limit was not always enough;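 note: antagonist mode with CXCL16 agonist at 10 nM final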
Target sequence (O00574 whole entry, looked up): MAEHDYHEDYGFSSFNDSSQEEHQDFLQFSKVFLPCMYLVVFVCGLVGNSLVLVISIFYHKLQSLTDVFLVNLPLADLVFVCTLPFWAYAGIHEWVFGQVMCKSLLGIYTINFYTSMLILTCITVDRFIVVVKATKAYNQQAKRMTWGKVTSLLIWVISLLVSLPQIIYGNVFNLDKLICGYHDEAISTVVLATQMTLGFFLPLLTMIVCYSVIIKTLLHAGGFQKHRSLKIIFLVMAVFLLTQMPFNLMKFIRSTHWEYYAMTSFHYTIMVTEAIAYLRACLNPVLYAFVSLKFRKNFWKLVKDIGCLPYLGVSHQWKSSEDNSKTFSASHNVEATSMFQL
DAGLB inhibitor: diacylglycerol lipase beta (human) inhibition | Q8NCG7 | HEK293T DAGLB membrane lysate, EnzChek fluorogenic substrate | inhibition, % at 5.17 µM | 0.059% of 340,000 active | AID 504411; in the data active = inhibition above about 34%
CCR6 antagonist: CCR6 (human) receptor antagonism; P51684; CHO-K1 CCR6 PathHunter beta-arrestin, luminescence, CCL20-stimulated; inhibition, % at 20 µM; 0.49% of 340,000 active;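 active = compounds whose inhibition of the agonist-driven luminescence signal at 20 µM reaches about 50%, limit read from the data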;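 note: cells stimulated with CCL20 at 14 nM final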
APJ ag: APJ receptor agonism | P35414 | CHO-K1 APJ PathHunter beta-arrestin, luminescence; 0% DMSO wells, 100% apelin | activation, % at 20 µM | 0.11% of 330,000 active;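 active = activation more than six SD over the plate average, tested at 20 µM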
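Incubation: overnight seeding, 90 min compound at 25 °C, 1 h detection; test system: PathHunter CHO-K1 APJ (AGTRL-1) beta-arrestin reporter cells; amount: 1000 cells/well; doses: one dose, 20 µM compound, 1% DMSO; measured by: beta-gal luminescence; measure: agonist-driven arrestin binding to APJ; benchmarks: negative DMSO alone, positive Apelin-13 at 10 nM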
APJ antag: APJ receptor antagonism. P35414. CHO-K1 APJ beta-arrestin complementation, luminescence. inhibition, % at 20 µM. 0.32% of 330,000 active;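 active = inhibition above about 40% at 20 µM, limit read from the data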;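 note: cells challenged with 10 nM apelin-13 agonist together with compound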
hiPSC survival: hiPSC single-cell survival enhancement. 0.044% of 360,000 active. survival enhancement, % at 20 µM. ATPlite luminescence; 100% = ROCK inhibitor wells, 0% = DMSO; in the data active = survival enhancement above about 18%;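 note: cells exposed to compounds for 16 hours before the ATP read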
APJ ag conf: APJ receptor agonism confirmation | shares compounds with APJ ag | CHO-K1 APJ PathHunter beta-arrestin, luminescence | activation, % at 20 µM | 10% of 310 active | AID 2764;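 active = activation above 40%, taking the highest of four retests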
Of the large screens only hits and unclear results are named; the others gave an inactive call (follow-up assays come after a bar, where shown).

O=C(Nc1cccc(Cl)c1N1CCCCC1)c1ccc2c(c1)OCCO2	none
CCOC(=O)c1sc(NC(=O)CN2C(=O)NC3(CC(C)CC(C)(C)C3)C2=O)cc1C (stereo not drawn)	APJ ag 38.3 | APJ ag conf inactive
CN(C1=C(N2CCCCC2)C(=O)c2ccccc2C1=O)c1ccccc1	DAGLB inhibitor 38
CN(CCO)c1ccc(C=NNc2ccc([N+](=O)[O-])cc2S(=O)(=O)Nc2ccccc2C(=O)O)cc1	CCR6 antagonist 62 (no result: DAGLB inhibitor)
CN(CCCS(=O)(=O)[O-])c1ccc(/C=C/c2ccc3ccccc3[n+]2C)cc1	none
COC(=O)CCC(=O)OC1(C)C(=O)C=C2C=C(C3CC3)OC=C2C1=O (stereo not drawn)	none (no result: CXCR6 inh, DAGLB inhibitor, CCR6 antagonist, hiPSC survival)
O=C(O)c1ccccc1N/C=C\[N+](=O)[O-]	none
CCN1CCN(C(=O)C(C)Nc2ccc(OC)cc2OC)CC1 (stereo not drawn)	none
CN1CCc2nc(SCc3ccc(Cl)cc3)c(C#N)c(-c3cccs3)c2C1	CCR6 antagonist 73.9 (no result: CXCR6 inh, DAGLB inhibitor, hiPSC survival)
COC/C=C/C1=CC2=CC(=O)C(C)(OC(=O)c3cnc4ccccc4n3)C(=O)C2=CN1C1CCCC1 (stereo not drawn)	APJ ag 122 (no result: CXCR6 inh, DAGLB inhibitor, CCR6 antagonist, hiPSC survival) | APJ ag conf inactive
Cc1ccc2nc(N3CCN(c4cccc(C)c4C)CC3)c3nnnn3c2c1	none
CC(=O)c1ccc(OC(=O)/C=C/c2ccccc2)cc1	none
Cc1ccc(/C=C/C(=O)NC2CCCCCCC2)o1	none
COc1cc2ccccc2cc1C(=O)Nc1ccc(N2CCN(C(=O)C(C)C)CC2)cc1	APJ ag 19.6 | APJ ag conf inactive
Nc1c(C(O)(C(F)(F)F)C(F)(F)F)cc(C(O)(C(F)(F)F)C(F)(F)F)c2ccccc12	APJ ag 50 | APJ ag conf inactive
O=C(Nc1c(Cl)cccc1Cl)C1CCN(C(=O)c2cccs2)CC1	none
COC/C=C/C1=CC2=CC(=O)C(C)(OC(=O)c3cnc4ccccc4n3)C(=O)C2=CN1C(CO)CO (stereo not drawn)	none
COC1(C)CC2C(CC1OC(=O)c1cc([N+](=O)[O-])cc([N+](=O)[O-])c1)C2(C)C (stereo not drawn)	APJ ag 13.5 | APJ ag conf inactive
COc1ccc(CNC(=O)Cn2cc(C)c(=O)[nH]c2=O)cc1	none (no result: APJ ag, APJ antag)
C=C1CC2(OC1=O)c1ccccc1CCc1ccccc12	CXCR6 inh 45.1, CCR6 antagonist 67.8 (no result: APJ ag, APJ antag)
O=C1N[C@H](Cc2ccccc2)COC(=O)[C@H](Cc2ccc(F)cc2)CC/C=C/C[C@H]1CC(=O)N(CCO)Cc1ccccc1	CXCR6 inh 41
COCCNC(=O)c1ccc(-c2cn[nH]c2)c2ccoc12	hiPSC survival 31 (no result: DAGLB inhibitor, CCR6 antagonist, APJ ag, APJ antag)
CC1=CC(=O)C=C(C)C1=NOS(=O)(=O)c1ccccc1	none (no result: APJ ag, APJ antag)
CC(=O)NC12CC3CC(C1)CC(C(=O)NCc1ccc(C)cc1)(C3)C2	none
CCc1nc(SCC(=O)Nc2nc3c(s2)CCCC3)c2ccccc2n1	none
O=C(/C=C/c1ccc(OCCCF)cc1)Nc1ccnc(-c2ccncc2)n1	APJ ag 15.9 | APJ ag conf inactive
CN(c1ccccc1)S(=O)(=O)c1cccc(NC(=O)c2cc(=O)c3ccccc3o2)c1	APJ ag 12.3 | APJ ag conf inactive
CC1=C(C(=O)OCc2ccc3c(c2)OCO3)C(c2ccc(F)cc2)NC(=O)N1 (stereo not drawn)	APJ ag 28.6 | APJ ag conf inactive
CN(C)CCC(=O)N1C/C(=C/c2ccccc2)C(=O)/C(=C\c2ccccc2)C1	CXCR6 inh 66, CCR6 antagonist 78 (no result: APJ ag, APJ antag)
COc1cc(-c2nc(-c3ccccc3)c(-c3cc([N+](=O)[O-])ccc3C)[nH]2)cc(OC)c1OC	CXCR6 inh 49
Cc1ccc(-c2cc(-c3ccccc3)c(C#N)c(N)n2)o1	CCR6 antagonist 77.9
COc1ccc(CCNC(=O)Nc2ccc3nc([C@@H]4O[C@H](CO)[C@@H](O)[C@H](O)[C@H]4O)[nH]c3c2)cc1Br	none (no result: DAGLB inhibitor, CCR6 antagonist, APJ ag, APJ antag)
COc1ccc(N2CCN(C(=O)c3ccc(CNS(=O)(=O)c4ccc(C)cc4)cc3)CC2)cc1	none
CC1=CC(=O)C(C(C)C)=C/C1=N/OS(=O)(=O)c1ccccc1	APJ ag 184.6 | APJ ag conf 77.7
Cc1cccc(/C(N)=N/OC(=O)c2cccc3ccccc23)c1	APJ ag 36.5 (no result: CCR6 antagonist) | APJ ag conf inactive
COc1ccc(-c2nn(-c3ccccc3)cc2/C=N/N2C(=O)CSC2=S)cc1	APJ ag 17.9 | APJ ag conf inactive
N/C(Cc1ccc(Cl)c(Cl)c1)=N\OC(=O)c1cccs1	APJ ag 18.5 | APJ ag conf 40.4
CCOc1ccc(NS(=O)(=O)c2ccc(C(=O)NCC(c3ccco3)N3CCCCC3)cc2)cc1 (stereo not drawn)	none (no result: CCR6 antagonist, APJ ag, APJ antag)
Cc1ccc(C(=O)/C=C/C(=O)c2ccc(C)cc2)cc1	CXCR6 inh 92, CCR6 antagonist 100
COc1ccc(/C=N/N=C/c2ccc(OC)c(OC)c2)cc1OC	none
COc1cc(N2C(=O)C=CC2=O)c(OC)cc1Cl	CXCR6 inh 75 (no result: CCR6 antagonist)
C=CC(=O)Nc1ccc(N(C)c2ccnc(Nc3ccc(N4CCN(C)CC4)cc3)n2)cc1	none
CCN(CC)S(=O)(=O)c1ccc(OCC(=O)NC(=O)Cc2ccccc2)c([N+](=O)[O-])c1	APJ ag 11.6 | APJ ag conf inactive
CC1=C(C(=O)OCc2ccc3c(c2)OCO3)C(c2ccc(Cl)cc2)NC(=O)N1 (stereo not drawn)	none
CC1(C(=O)NCc2cccc3ccccc23)CCN1Cc1ccccc1OC(F)F (stereo not drawn)	none (no result: DAGLB inhibitor, CCR6 antagonist, APJ ag, APJ antag)
CCOC(=O)N1CCN(C(=O)c2ccc(Cn3c(=S)[nH]c4cc(OCC)c(OCC)cc4c3=O)cc2)CC1	APJ ag 27
COc1cccc(C(=O)N2CCN(C3CCN(Cc4ccccc4)CC3)CC2)c1OC	none
COc1ccc(C(=O)OCC(=O)c2ccc(S(=O)(=O)N3CCCCC3)cc2)c(OC)c1	none
Cc1[nH]c2c(Cl)cccc2c(=O)c1CN1CCCCCC1	none
C=CCOC(=O)C(C#N)c1nc2ccccc2nc1N1CCN(Cc2ccccc2)CC1 (stereo not drawn)	none
Cc1nn(-c2ccccc2)c(Cl)c1C(=O)N1CCN(c2ncnc3c2cnn3-c2ccccc2)CC1	APJ ag 18.0 | APJ ag conf inactive
CCCSc1ccc([C@@H]2[C@@H]3C(=O)N(C)C(=O)[C@@H]3[C@]3(C(=O)OC)CCCN23)cc1OC	none
COC(=O)C1=C(C)NC2=C(C(=O)CC(c3cccs3)C2)C1c1ccsc1 (stereo not drawn)	CCR6 antagonist 58 (no result: APJ ag, APJ antag)
O=C(NNC(=S)Nc1ccccc1)c1ccncc1	none

Screens from PubChem BioAssay.
